Measured values: ChEMBL document CHEMBL4152329, “Benzofuran hydrazones as potential scaffold in the development of multifunctional drugs: Synthesis and evaluation of antioxidant, photoprotective and antiproliferative activity” (Eur J Med Chem, 2018)

Tests used:
[1] = Antioxidant activity assessed as DPPH free radical scavenging activity by measuring trolox equivalent by spectrophotometric analysis; format: functional
In short: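 Diluted compound solution (0.750 mL) added to 1.5 mL methanolic DPPH. Absorbance decrease read at 517 nm. Blank was DPPH plus methanol. Inhibition % = [(AB−As)/AB]×100. Trolox calibration curve used as standard.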

[2] = Antioxidant activity assessed as ferric ion reducing activity by measuring trolox equivalents after 10 mins by FRAP assay; format: functional
In short: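 Reagent made fresh: 0.1 M acetate buffer pH 3.6, 10 mM TPTZ in 40 mM HCl and 20 mM FeCl3 at 10:1:1 (v/v/v). Diluted sample (0.1 mL) added to 1.9 mL reagent; solvent used for blank. Absorbance at 593 nm after 10 min, increase taken over blank. Expressed as Trolox activity from calibration curve.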

[3] = Antiproliferative activity against human Colo38 cells after 7 days by Coulter counter method; format: functional, cell-based; details: 168 h
In short: (§1)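 RPMI 1640 with 10% FBS, penicillin, streptomycin and 2 mM glutamine, pH 7.2, 37 °C, 5% CO2. Stocks 20 mM in MeOH/DMSO 10%, diluted in MeOH, added at serial dilutions. Cells suspended in physiological solution and counted by Coulter counter. IC50 = 50% growth inhibition while untreated cells in log phase. Untreated cells as negative control on every plate.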

K562 [4] = test: Antiproliferative activity against human K562 cells after 7 days by Coulter counter method; format: functional, cell-based; details: K562, 168 h; in short: as §1
[5] = UV filtering activity of the compound assessed as maximum absorption wavelength; format: functional
In short: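 UV absorption spectrum recorded in methanol at 0.000034 (± 0.0000033) M; wavelength of maximum absorption taken, together with molar extinction coefficient.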

[6] = UV filtering activity of the compound assessed as wavelength at which the integral of the spectral absorbance curve reaches 90% of area under the curve from 290 to 400 nm; format: functional
In short: (§2)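 Spectra recorded on methanolic solutions at 0.000034 (± 0.0000033) M. Absorbance converted to transmittance by A(λ) = −Log[T(λ)], and SPF, UVA/UVB ratio, UVAPF and critical wavelength derived from the transmittance spectrum. Method adapted from the official in vitro SPF method; UVAPF per ISO-24443. PBSA served as reference.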

[7] = UV filtering activity of the compound assessed as solar protection factor relative to control; format: functional; in short: as §2
[8] = UV filtering activity of the compound assessed as UVA/UVB ratio; format: functional; in short: as §2
[9] = UV filtering activity of the compound assessed as UVA protection factor value relative to control; format: functional; in short: as §2
[10] = Antioxidant activity assessed as AAPH-induced radical scavenging activity by measuring trolox equivalents for oxygen radical absorbance capacity measured at 5 mins intervals up to 30 mins by ORAC-FL assay; format: functional
In short: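 Fluorescein (85 nM) as target, AAPH as peroxyl radical generator, 0.2 mL final volume. Compounds dissolved in methanol and diluted in phosphate buffer pH 7.4. Fluorescence read at ex 485/em 538 nm, 37 °C, every 5 min up to 30 min after AAPH. Value from difference in areas under fluorescein decay curves, blank vs sample. Trolox calibration 40–240 µM; µmol TE per gram compound.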

K562 [11] = test: Induction of erythroid differentiation on human K562 cells after 5 days by benzidine staining-based assay; format: functional
In short: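 K562 cells treated in culture, then scored for erythroid differentiation by benzidine staining with 0.2% benzidine in 5 M glacial acetic acid and 10% H2O2. Assayed after 5, 6 and 7 days of treatment; value given as percentage of differentiated cells.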

| SMILES | Activity [1] | Activity [2] [µmolequiv/g] | IC50 [3] [µM] | IC50 (K562 [4]) [µM] | Activity [5] [nm] | Activity [6] [nm] | SPF [7] | Ratio [8] | UVAPF [9] | Activity [10] [µmolequiv/g] | Activity (K562 [11]) [%] |
| --- | --- | --- | --- | --- | --- | --- | --- | --- | --- | --- | --- |
| O=C(N/N=C/c1cc(Cl)ccc1O)c1cc2ccccc2o1 | Below limit of detection | 46.3 | 2.02 | 3.7 | 310 | 357 | 5.78 | 1.14 | 2.89 | – | – |
| CCN(CC)c1ccc(/C=N/NC(=O)c2cc3ccccc3o2)c(O)c1 | 1010 µmolequiv/g | 4150 | 0.44 | 0.52 | 381 | 387 | 2.59 | 1.29 | 3.6 | 22100 | – |
| O=C(N/N=C/c1ccc(O)cc1)c1cc2ccccc2o1 | 45.8 µmolequiv/g | 2290 | 39.4 | 79.9 | 328 | 322 | 3.4 | 0.29 | 1.03 | 26100 | – |
| O=S(=O)(O)c1ccc2[nH]c(-c3ccccc3)nc2c1 | – | – | – | – | 302 | 394 | 1.68 | 1.27 | 5.1 | – | – |
| O=C(N/N=C/c1cc(O)ccc1O)c1cc2ccccc2o1 | 6200 µmolequiv/g | 6970 | 6.26 | 36.8 | 306 | 366 | 2.18 | 1.33 | 2.38 | 19000 | – |
| COc1cc(/C=N/NC(=O)c2cc3ccccc3o2)ccc1O | 101 µmolequiv/g | 3100 | 49 | 5.6 | 334 | 371 | 3.36 | 2.33 | 5.57 | 10900 | 5 |
| O=C(N/N=C/c1ccc(O)c(O)c1O)c1cc2ccccc2o1 | 9210 µmolequiv/g | 13200 | 6.48 | 6 | 336 | 353 | 7.58 | 0.85 | 2.45 | 5260 | – |
| O=C(N/N=C/c1ccc(O)cc1O)c1cc2ccccc2o1 | 149 µmolequiv/g | 1210 | 0.57 | 4.3 | 343 | 342 | 10.2 | 0.26 | 1.5 | 9380 | 5 |
| O=C(N/N=C/c1c(O)ccc2ccccc12)c1cc2ccccc2o1 | 132 µmolequiv/g | 132 | 3.01 | 4.5 | 329 | 359 | 8.82 | 0.39 | 2.85 | – | – |
| O=C(N/N=C/c1cccc(O)c1)c1cc2ccccc2o1 | 76.7 µmolequiv/g | 1670 | 6.2 | 52.4 | 314 | 353 | 7.58 | 0.85 | 2.45 | 6790 | – |
| O=C(N/N=C/c1c(O)cc(O)cc1O)c1cc2ccccc2o1 | 1140 µmolequiv/g | 4020 | 24.4 | 64 | 345 | 366 | 1.99 | 1.32 | 2.02 | 3560 | – |
